Laboratory results taken from PubChem BioAssay.
Calls of active or inactive are those of the source.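 The calls were made as follows: active = viability at or below 30% in both replicate assays; inconclusive = viability at or below 30% in just one of the two assays; inactive = the rest.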

test: HUVEC growth inhibition – cell-based, human, primary screen (AID 575); conditions: HUVEC proliferation, CellTiter-Glo luminescence, 72 h; at 10 µM; stronger effect = lower value;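 also: 100% = median of untreated cell wells with 0.1% DMSO on each plate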
Summary of the method: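 Test system: HUVEC primary cells. Quantity: 1250 endothelial cells in each well. Dosing: single-point 10 µM, DMSO 0.1% final. Incubation: 72 h treatment at 37 °C. Measured by: CTG luminescence. Control set: DMSO cell controls and MePR drug controls. Plate: collagen-coated 384-well format.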

| SMILES | viability |
| --- | --- |
| COC(=O)c1cnn2c(C(F)(F)F)cc(-c3ccco3)nc12 | 79.9% (inactive) |
| CCOC(=O)c1ccc(NC(=O)CCc2nc(-c3cccc(C)c3)no2)cc1 | 40.8% (inactive) |
| COc1ccccc1C(=O)N1CCN=C1SCc1cccnc1 | 97.5% (inactive) |
| c1cncc(-c2nnc3sc(-c4ccco4)nn23)c1 | 99.5% (inactive) |
| CC1CN(c2nc(-c3ccccc3)nc3ccccc23)CC(C)O1 (stereo not given) | 88.2% (inactive) |
| O=C(NC1CCN(Cc2nnnn2CCc2ccccc2)CC1)c1ccccc1F | 85.4% (inactive) |
| O=S(=O)(c1ccc(OCC(O)CN2CCC(Cc3ccccc3)CC2)cc1)N1CCOCC1 (stereo not given) | 73.4% (inactive) |
| COc1ccc(C2N(C(=O)c3ccccc3)CCN2C(=O)c2ccccc2)cc1 | 113% (inactive) |
| CCSC1=NCN(CCCC(=O)O)CN1 | 96.3% (inactive) |
| O=C(CCOc1ccccc1)NCc1ccccc1 | 89.9% (inactive) |
| CCOC(=O)c1ccccc1NC(=O)c1cc2sccc2n1C | 70.5% (inactive) |
| C=CCn1c(SCC(=O)NC23CC4CC(CC(C4)C2)C3)nc(O)cc1=O | 91.4% (inactive) |
| O=C(OCc1ccc2c(c1)OCO2)c1ccc(S(=O)(=O)N2CCCCC2)cc1 | 57.9% (inactive) |
| COC(=O)N1CC(c2ccccc2)CC1=O (stereo not given) | 101% (inactive) |
| COc1ccc(C2=Nn3c(nnc3-c3ccccc3)SC2)cc1OC | 78.1% (inactive) |
| CCOc1ccc(Cl)cc1S(=O)(=O)N1CCCC1 | 101% (inactive) |
| Cn1c(SCCN2CCCCC2)nnc1-c1ccccc1Br | 105% (inactive) |
| O=C(COc1ccccc1)N1CCN(C(=O)c2cccc(F)c2)CC1 | 102% (inactive) |
| COc1ccc(CN2CC(C(=O)NCCCOC(C)C)CC2=O)cc1 (stereo not given) | 107% (inactive) |
| COC(=O)CSc1nc(C)c(C(C)=O)cc1C#N | 111% (inactive) |

| SMILES | viability |
| --- | --- |
| Cn1c(=O)c2c(nc(Br)n2CCSc2ncccn2)n(C)c1=O | 106% (inactive) |
| O=C(NCC(c1cccnc1)N1CCOCC1)c1cccs1 (stereo not given) | 89.6% (inactive) |
| O=C(CSc1nnnn1-c1ccc(Cl)cc1)NC(=O)Nc1ccc2c(c1)OCCO2 | 66.9% (inactive) |
| Cc1nc2sc(C(c3ccco3)N3CCN(c4ccccc4F)CC3)c(O)n2n1 (stereo not given) | 101% (inactive) |
| CC1CCCCC1NC(=O)CN1CCN(Cc2ccccc2Cl)C1=O (stereo not given) | 90.9% (inactive) |
| COc1ccc(-n2c(=O)[nH]cc(C(=O)Nc3ccc(NC(C)=O)cc3)c2=O)cc1 | 98.8% (inactive) |
| CCN(CC)CCN1C(=O)C(=O)/C(=C(/O)c2c(C)[nH]c(C(=O)OC)c2C)C1c1ccco1 (stereo not given) | 107% (inactive) |
| Cc1nc(N2CCc3ccccc32)[nH]c(=O)c1CCC(C)C | 72.3% (inactive) |
| C=COC(=O)CSc1snc(SCC(=O)OC)c1C#N | 66.2% (inactive) |
| COc1ccc2[nH]c(=O)c(CN(C(=O)c3ccncc3)C(C)C)cc2c1 | 113% (inactive) |
| Cc1ccc2cc3cc(C(=O)N4CC(C)CC(C)C4)oc3nc2c1 (stereo not given) | 69.3% (inactive) |
| O=C(C1CCN(c2nnnn2-c2ccccc2)CC1)N1CCN(c2ccccc2)CC1 | 85.6% (inactive) |
| CCCCSCCCNC(=O)CS(=O)Cc1nc(-c2cccc(C)c2)oc1C (stereo not given) | 91.9% (inactive) |
| Cc1cc(C)n(-c2nnc(C)n2/N=C/c2ccccc2F)n1 | 110% (inactive) |
| O=C(O)c1cc(-c2ccccc2Cl)n[nH]1 | 95.6% (inactive) |
| O=C1c2ccccc2C(=O)N1CC(O)Cn1nnc2ccccc21 (stereo not given) | 90.9% (inactive) |
| COCCN(C(=O)CCC(=O)Nc1ccccn1)C(C(=O)NC1CCCC1)c1ccc(OC)cc1 (stereo not given) | 94.6% (inactive) |
| CCOC(=O)c1ccccc1NC(=O)COC(=O)C1=COCCO1 | 96.7% (inactive) |
| Cc1ccc(-c2cc(C(=O)O)n[nH]2)o1 | 98.7% (inactive) |
| Cn1c(=O)c2c(nc(SCCCO)n2Cc2ccccc2Cl)n(C)c1=O | 67.2% (inactive) |
